A selection: hits, their analogues and other compounds. The true share with any hit is near 2.3%.
ASAP1 GAP inh: inhibitors of human ASAP1 ArfGAP activity, primary screen, biochemical, fluorescence polarization | inhibition, % at 16.5 µM | Arf-GAP with SH3 domain, ANK repeat and PH domain-containing protein 1 (Homo sapiens), … | ASAP1-stimulated ARF1 GTP hydrolysis, GDP FP detection | AID 624377, 2012 | 0.19% of 360,000 active; in the data active means inhibition above about 25%;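 further: 0% = vehicle with enzyme and substrate and 100% = no enzyme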
Target sequence (Q9ULH1 325-724 limits assumed): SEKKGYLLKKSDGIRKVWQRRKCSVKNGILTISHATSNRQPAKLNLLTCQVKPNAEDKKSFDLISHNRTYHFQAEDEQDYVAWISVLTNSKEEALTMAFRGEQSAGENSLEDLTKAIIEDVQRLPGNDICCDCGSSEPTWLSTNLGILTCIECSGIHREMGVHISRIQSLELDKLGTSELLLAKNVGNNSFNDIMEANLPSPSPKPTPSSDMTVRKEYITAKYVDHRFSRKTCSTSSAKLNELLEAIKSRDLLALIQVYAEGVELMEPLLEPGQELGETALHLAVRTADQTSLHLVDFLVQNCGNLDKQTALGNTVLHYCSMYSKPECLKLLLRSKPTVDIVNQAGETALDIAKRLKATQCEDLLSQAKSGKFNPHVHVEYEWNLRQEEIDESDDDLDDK
ARFGAP1 inh: inhibitors of rat ARFGAP1 GAP activity, primary screen, biochemical, fluorescence polarization, GDP tracer | Arfgap1-stimulated ARF1 GTP hydrolysis, GDP FP detection | inhibition, % at 16.5 µM | 0.26% of 360,000 active;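 active means inhibition above a per-plate limit, mean inhibition of low control wells plus 3 SD, cut at about 25% in these data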;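 further: 0% = DMSO wells with enzyme and 100% = wells lacking Arfgap1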
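Material: truncated rat Arfgap1 GAP domain; Incubation: compound-enzyme preincubation 20 min, reaction 120 min, detection 60 min, 25 °C; Read-out: percent inhibition of Arfgap1-stimulated GTP hydrolysis; Technique: FP, GDP Alexa 633 tracer displaced from anti-GDP antibody, 620/688 nm; Controls: No-Arfgap1 wells (100%) versus DMSO full-reaction wells (0%); Replication: single well per compound.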
HGIII-sPLA2 inh: human group III sPLA2 inhibitors, primary screen, biochemical, QFRET, BODIPY PC-A2 liposome substrate | inhibition, % at 12.2 µM | Group 3 secretory phospholipase A2 (Homo sapiens), Q9NZ20 | 0.56% of 370,000 active | QFRET BODIPY PC-A2 liposome hydrolysis, fluorescence;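 active means inhibition above mean plus 3 SD of compounds lying within the high and low control bounds, cut at about 19% in these data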;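 further: 0% = median of test compound wells and 100% = no enzyme DMSO wells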
Calb FLC: C. albicans growth inhibition with fluconazole, primary screen, CaCi-2 strain, Alamar Blue fluorescence | AID 1979, 2009 | 0.57% of 300,000 active | C. albicans CaCi-2 + fluconazole, 48 h | growth inhibition, % (concentration not given with the values);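 active means growth inhibition above about 58% in most replicates, limit read from the data, passing the limit was not always enough; inconclusive means exactly half the replicates above a set limit; inactive means most replicates below a set limit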;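 further: all wells also contain fluconazole at 8 µg/ml as a sub-toxic cotreatment; 0% = median of DMSO wells and 100% = median of geldanamycin control wells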
SKKanGAS inh: S. pyogenes SKKanGAS growth inhibitors in kanamycin, primary screen, streptokinase expression inhibitor project, SKKanGAS strain, BacTiter-Glo luminescence; 6 h; inhibition, % at 7.5 µM; 1.3% of 300,000 active; AID 1662, 2009;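 active means mean replicate score, as percent of positive control median, at least 50; inconclusive means mean below 50 but one replicate at or above 50; inactive means mean and every replicate below 50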;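 further: strain carries kanamycin resistance gene driven by streptokinase promoter and grows in 40 µg/ml kanamycin; loss of luminescence reflects streptokinase promoter inhibition or plain growth inhibition; 0% = median of DMSO wells and 100% = positive control at its reference dose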
Active calls of the source: *; ? = inconclusive; / = no result shown.

SMILES	ASAP1 GAP inh	ARFGAP1 inh	HGIII-sPLA2 inh	Calb FLC	SKKanGAS inh
Cc1cc(C(C#N)c2cccc(Cl)c2)n2ncnc2n1 (centres undefined)	1	-1	-25	96*	5
OC(c1ccccn1)C(O)c1ccccn1 (centres undefined)	7	4	-3	/	/
Cc1cccc(C)c1NC(=O)COn1nnc2ccc(C(F)(F)F)cc21	-8	-2	-3	11	-2
COc1ccc(NCc2ccc([N+](=O)[O-])s2)cc1	11	-1	9	-5	2
COc1ccc(S(=O)(=O)NCC2CCCN(Cc3ccccc3Cl)C2)cc1 (centres undefined)	-4	13	-30	0	3
Cc1cccc(NC(=O)c2nc[nH]c2C(=O)N[C@@H](CCCCNC(=O)OC(C)(C)C)C(=O)OC(C)(C)C)c1	7	11	-22	3	91*
Cc1ccc(Cn2ccc(=O)c(OCc3c(Cl)cccc3Cl)c2C)cc1	5	2	-8	-3	70*
Cc1nn2c(NCCCn3ccnc3)cc(C(C)C)nc2c1-c1ccccc1	-1	-2	-15	-14	15
O=C1C=CC(=O)C(CNc2ccc(C(=O)OCc3ccccc3)cc2)=C1	4	15	26*	/	/
Cc1ccc(/C=N/NC(=O)c2nnn(-c3nonc3N)c2CNc2ccccc2)cc1	3	7	-1	-3	9
COC(=O)[C@H](C(C)C)N(CCc1cn(Cc2ccc(C)cc2)nn1)S(=O)(=O)c1ccc(F)cc1Br	/	/	-16	/	/
Cc1ccc(-c2cc(C(=O)N3CCN(c4ccccc4O)CC3)c3ccccc3n2)cc1	7	-7	-13	7	54*
O=C(Nc1ccc(F)cc1)c1nc2c(nnn2Cc2cccc3ccccc23)c(=O)[nH]1	-16	-24	-1	25	62*
Cc1scc(C(=O)N/N=C/c2ccc([N+](=O)[O-])o2)c1C	10	3	3	90*	-1
Oc1ccc(C2=NNC(c3ccc(O)cc3)=NN2)cc1	3	-14	0	94*	0
Cc1ccccc1Oc1nc(-c2ccccn2)nc2ccccc12	2	-4	5	-2	104*
COc1ccc(NC(=O)c2nc[nH]c2C(=O)N[C@@H](CC(C)C)C(=O)OC(C)(C)C)cc1	13	5	-11	11	76*
O=C(O)c1ccc(CSc2nc(-c3ccccc3)cc(C(F)(F)F)n2)cc1	3	2	-14	35	31
CC1CCCN(S(=O)(=O)c2ccc(C(=O)Nc3nnc(C4CC4)o3)cc2)C1 (centres undefined)	11	-2	-6	2	?
Cc1cc(C)n(CC(=O)NC2C(=O)N3C(C(=O)O)=C(CSc4nnc(C)s4)CSC23)n1 (centres undefined)	-7	0	9	-17	/
CSCc1nnc(NC(=O)c2ccc(S(=O)(=O)N(C)C)cc2)o1	8	-1	6	-11	-2
CC(C)Sc1nc2c(c(=O)n(C)c(=O)n2C)n1Cc1ccc(Cl)cc1	-13	-8	-1	2	14
O=C(CN1C(=O)S/C(=C\c2ccc(Cl)cc2)C1=O)NNC(=O)c1ccccc1O	15	7	44*	26	1
COc1cccc(/C=N/NC(=O)CSc2nnc(C)n2-c2ccccc2)c1O	-9	1	-8	18	16
O=C(C(=O)N1CCN(C(=O)OCc2ccccc2)CC1)c1cccnc1	7	4	1	/	/
Cc1ccc(-c2csc(NC(=S)NC(=O)/C=C/c3ccco3)n2)cc1	1	0	-3	2	-1
CN1CCN(S(=O)(=O)c2cccc([N+](=O)[O-])c2)CC1	/	/	/	-7	/
CCNC(=O)O[C@@H]1C=C[C@@H](C#Cc2ccc(C(C)(C)C)cc2)O[C@@H]1COC(C)=O	-16	-3	-8	/	/
CC(=O)N1CCN(C(=O)CSc2cc(C)c(Br)cc2C)CC1	8	3	7	-34	3
CC(C)CNC(=O)OCc1cn(Cc2ccc(Cl)cc2)nn1	/	/	7	/	/
